What was measured:
Progesterone receptor = biological target: T1, Progesterone receptor (Homo sapiens, UniProt P06401); assay: Displacement of [3H]-progesterone from cytosolic fraction of human recombinant progesterone-B receptor by scintillation counting analysis
T1 sequence (P06401 whole entry): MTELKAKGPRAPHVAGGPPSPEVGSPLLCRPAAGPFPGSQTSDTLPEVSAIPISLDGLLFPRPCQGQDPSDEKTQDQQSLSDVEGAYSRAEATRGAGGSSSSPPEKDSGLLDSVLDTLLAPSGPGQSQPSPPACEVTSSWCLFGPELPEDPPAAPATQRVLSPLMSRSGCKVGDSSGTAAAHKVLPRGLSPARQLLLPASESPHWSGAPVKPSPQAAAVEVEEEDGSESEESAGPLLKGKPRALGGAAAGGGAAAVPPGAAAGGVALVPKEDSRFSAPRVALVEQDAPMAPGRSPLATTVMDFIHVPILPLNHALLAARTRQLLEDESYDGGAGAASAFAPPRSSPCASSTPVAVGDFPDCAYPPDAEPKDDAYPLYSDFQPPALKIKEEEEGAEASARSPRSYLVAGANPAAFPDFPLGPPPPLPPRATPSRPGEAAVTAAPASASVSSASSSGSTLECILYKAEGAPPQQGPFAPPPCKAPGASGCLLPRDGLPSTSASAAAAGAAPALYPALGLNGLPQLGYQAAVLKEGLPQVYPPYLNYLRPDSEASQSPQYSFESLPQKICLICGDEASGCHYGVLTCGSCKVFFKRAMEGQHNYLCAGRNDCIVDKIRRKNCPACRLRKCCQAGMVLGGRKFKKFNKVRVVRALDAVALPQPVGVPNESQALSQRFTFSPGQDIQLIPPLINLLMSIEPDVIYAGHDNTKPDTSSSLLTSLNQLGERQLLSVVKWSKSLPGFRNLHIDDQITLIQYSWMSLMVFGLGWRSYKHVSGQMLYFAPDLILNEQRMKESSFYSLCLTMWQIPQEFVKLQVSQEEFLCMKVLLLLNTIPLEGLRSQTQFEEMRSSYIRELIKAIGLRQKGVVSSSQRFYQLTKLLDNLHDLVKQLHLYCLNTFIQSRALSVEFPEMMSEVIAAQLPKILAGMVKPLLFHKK

Androgen receptor = biological target: T2, Androgen receptor (Homo sapiens, UniProt P10275); assay: Displacement of [3H]methyltrienolone from cytosolic fraction of androgen receptor in human […] cells after 24 hrs by scintillation counting analysis; type: cell-based
T2 sequence (P10275 whole entry): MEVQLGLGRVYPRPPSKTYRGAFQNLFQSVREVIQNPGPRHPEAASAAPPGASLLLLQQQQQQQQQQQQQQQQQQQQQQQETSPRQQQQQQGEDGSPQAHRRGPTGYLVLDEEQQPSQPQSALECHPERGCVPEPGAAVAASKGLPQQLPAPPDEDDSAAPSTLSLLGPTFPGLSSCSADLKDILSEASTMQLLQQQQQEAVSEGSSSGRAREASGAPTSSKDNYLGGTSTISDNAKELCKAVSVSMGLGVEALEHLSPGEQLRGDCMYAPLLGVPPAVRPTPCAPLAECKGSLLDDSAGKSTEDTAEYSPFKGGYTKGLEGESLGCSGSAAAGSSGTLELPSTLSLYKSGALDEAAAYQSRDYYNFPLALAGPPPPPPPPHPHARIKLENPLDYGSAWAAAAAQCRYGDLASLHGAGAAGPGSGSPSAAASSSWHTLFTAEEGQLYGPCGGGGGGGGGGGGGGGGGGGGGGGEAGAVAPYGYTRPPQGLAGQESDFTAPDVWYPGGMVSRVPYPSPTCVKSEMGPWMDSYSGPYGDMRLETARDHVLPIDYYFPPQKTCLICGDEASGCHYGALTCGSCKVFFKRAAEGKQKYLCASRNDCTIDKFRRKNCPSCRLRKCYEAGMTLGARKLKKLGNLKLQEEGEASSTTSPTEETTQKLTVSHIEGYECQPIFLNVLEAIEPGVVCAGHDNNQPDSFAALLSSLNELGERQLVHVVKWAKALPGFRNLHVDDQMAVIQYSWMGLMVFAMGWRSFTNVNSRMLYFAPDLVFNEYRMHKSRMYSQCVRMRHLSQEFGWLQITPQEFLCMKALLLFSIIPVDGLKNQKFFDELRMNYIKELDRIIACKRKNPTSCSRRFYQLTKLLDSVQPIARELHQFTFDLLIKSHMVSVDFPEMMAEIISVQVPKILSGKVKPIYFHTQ
In short: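 Assay run at Cerep. Binding of [³H]methyltrienolone to cytosolic androgen receptor from LNCaP cells.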

[1] = Cmax in Sprague-Dawley rat at 10 mg/kg, po by LC/MS/MS analysis; type: ADME, organism-based; parameters: dose 10 mg/kg, route oral; settings: in vivo
In short: (§1)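 Male Sprague–Dawley rats dosed orally (n = 4). Jugular vein blood sampled at 0.25, 0.5, 1, 2, 4, 6 and 24 h into heparin, plasma obtained by centrifugation. Concentrations determined by LC/MS/MS.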

[2] = Tmax in Sprague-Dawley rat at 10 mg/kg, po by LC/MS/MS analysis; type: ADME, organism-based; settings: in vivo; in short: as §1
[3] = Half life in Sprague-Dawley rat at 1 mg/kg, iv by LC/MS/MS analysis; type: ADME, organism-based; settings: in vivo
In short: (§2)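 Single intravenous dose to male Sprague–Dawley rats (n = 4). Jugular vein blood drawn at 0.05, 0.25, 0.5, 1, 2, 4, 8 and 24 h, heparin anticoagulant, plasma separated by centrifugation. Plasma drug level measured by LC/MS/MS.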

[4] = Half life in Sprague-Dawley rat at 10 mg/kg, po by LC/MS/MS analysis; type: ADME, organism-based; settings: in vivo; in short: as §1
[5] = AUC (0 to infinity) in Sprague-Dawley rat at 10 mg/kg, po by LC/MS/MS analysis; type: ADME, organism-based; parameters: dose 10 mg/kg, time infinity, route oral; settings: in vivo; in short: as §1
[6] = Total clearance in Sprague-Dawley rat at 1 mg/kg, iv by LC/MS/MS analysis; type: ADME, organism-based; settings: in vivo; in short: as §2
[7] = Volume of distribution at steady state in Sprague-Dawley rat at 1 mg/kg, iv by LC/MS/MS analysis; type: ADME, organism-based; settings: in vivo, read-out: Vdss; in short: as §2
[8] = Oral bioavailability (0 to infinity) in Sprague-Dawley rat at 10 mg/kg by LC/MS/MS analysis; type: ADME, organism-based; settings: in vivo
In short: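 Bioavailability from paired studies in male Sprague–Dawley rats: 1 mg/kg i.v. and 10 mg/kg p.o. (n = 4 each). Jugular vein heparinized plasma sampled up to 24 h, quantified by LC/MS/MS.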

Plasma = assay: Unbound plasma concentration in Sprague-Dawley rat at 30 mg/kg, po measured at 1 hr by LC/MS/MS analysis; type: ADME, organism-based; settings: in vivo
In short: (§3)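 Male SD rats given 30 mg/kg orally (n = 3 per time point), killed at 1 and 3 h. Heparinized blood collected for plasma; brain rinsed in saline, weighed, homogenized in five volumes (w/v) saline. Plasma and brain levels by LC/MS/MS. Kp,uu,brain is the ratio of unbound brain to unbound plasma concentration.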

[9] = Unbound brain to plasma concentration ratio in Sprague-Dawley rat at 30 mg/kg, po measured at 1 hr by LC/MS/MS analysis; type: ADME, organism-based; settings: brain and plasma, read-out: K(p,uu,brain); in short: as §3
Rattus norvegicus = assay: Antidepressant-like activity in Wistar rat assessed as decrease in immobility time at 10 mg/kg, po administered at 1, 5, 23.5 hrs prior to testing measured for 5 mins by forced swimming test relative to vehicle-treated control; type: functional; parameters: scale not given: the % may be the effect or the level left

- Ki (Progesterone receptor): 1480 nM
- Ki (Androgen receptor): > 2300 nM
- Cmax [1]: 273 ng/mL
- Tmax [2]: 3.5 h
- half-life [3]: 3.2 h
- half-life [4]: 4.6 h
- AUC(0-inf) [5]: 2720 ng·h/mL
- clearance [6]: 37.1 mL/min/kg
- Vd [7]: 6.13 L/kg
- bioavailability [8]: 59%
- Cp(f) (Plasma): 14.1 nM
- Kp uu at 1 h [9]: 1.8
SMILES: Cc1noc(C)c1-c1cc2c(c3c1CCC3)NC(C)(C)C(=O)C2(C)C
- Activity (Rattus norvegicus): 89.1%
